Target: Amyloid-beta precursor protein (Homo sapiens, UniProt P05067)
Assay: Inhibition constant against [125I]-7 (TZDM) binding to Amyloid beta 1-40 aggregates
Procedure, shortened: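 Abeta40 peptide aggregated at 0.5 mg/mL in pH 7.4 buffer (10 mM sodium phosphate, 1 mM EDTA), 37 °C for 36-42 h with shaking. Competition in 1 mL of 40% EtOH: fibrils 10-50 nM final, radiotracer 0.05 nM, inhibitors 10^-5 to 10^-10 M. Nonspecific binding with 2 µM thioflavin-T. Incubated 3 h at room temperature, then GF/B filtration with 10% ethanol washes and gamma counting. Ki from nonlinear regression.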

Amyloid-beta precursor protein, sequence (P05067 whole entry): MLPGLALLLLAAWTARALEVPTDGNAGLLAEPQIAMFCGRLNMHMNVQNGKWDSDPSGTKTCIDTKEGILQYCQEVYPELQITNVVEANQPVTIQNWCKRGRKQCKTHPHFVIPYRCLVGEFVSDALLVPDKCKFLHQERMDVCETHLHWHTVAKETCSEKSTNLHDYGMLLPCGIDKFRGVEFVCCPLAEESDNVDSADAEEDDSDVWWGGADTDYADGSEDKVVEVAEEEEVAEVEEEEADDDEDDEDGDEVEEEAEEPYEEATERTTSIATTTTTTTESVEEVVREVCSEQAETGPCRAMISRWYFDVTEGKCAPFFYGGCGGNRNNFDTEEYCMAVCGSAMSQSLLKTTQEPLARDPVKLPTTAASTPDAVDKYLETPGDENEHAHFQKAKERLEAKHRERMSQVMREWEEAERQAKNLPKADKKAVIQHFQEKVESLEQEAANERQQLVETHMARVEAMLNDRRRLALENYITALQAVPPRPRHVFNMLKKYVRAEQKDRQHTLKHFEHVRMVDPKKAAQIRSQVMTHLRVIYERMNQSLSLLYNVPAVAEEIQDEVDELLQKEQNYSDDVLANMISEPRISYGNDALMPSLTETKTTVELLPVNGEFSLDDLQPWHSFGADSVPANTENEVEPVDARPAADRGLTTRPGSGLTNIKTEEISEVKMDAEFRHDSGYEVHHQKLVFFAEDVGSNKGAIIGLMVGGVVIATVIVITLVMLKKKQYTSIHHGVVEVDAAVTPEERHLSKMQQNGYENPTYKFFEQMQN

| Ki [nM] | SMILES |
| --- | --- |
| 242 | Cc1ccc2nc(-c3ccc(N(C)C)cc3)cn2c1 |
| 10.3 | CN(C)c1ccc(-c2cn3cc(Br)ccc3n2)cc1 |

Source: ChEMBL document CHEMBL1145100, “Structure-activity relationship of imidazo[1,2-a]pyridines as ligands for detecting beta-amyloid plaques in the brain” (J Med Chem, 2003)
